Screens from PubChem BioAssay.
MEKK2wt PB1 HTS: raises or lowers MEK5 binding to wildtype human MEKK2 PB1 domain; bead flow cytometry, Alexa488-MEK5 binding to MEKK2 WT; actives lie on both sides; binding response (% of control), % at 10 µM; actives 1.1% (n = 290,000); in the data active = binding response below about 67% or above about 130%
Apaf-1 inh: human Apaf-1 inhibition; O14727; reconstituted apoptosome caspase-3 activity, DEVD-Rh110 fluorescence; inhibition, % at 20 µM; actives 0.71% (n = 330,000); AID 489030; active = inhibition of at least 40% at 20 µM
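Assay system – apoptosome proteins · Medium – Hepes buffer, pH 7.5 · Also added – cytochrome c with DEVD-Rh110 · Timing – 30 min compound preincubation, 50 min activation, room temperature · Detection – Rh110 fluorescence, excitation 480 nm, emission 540 nm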
UBC13 inh: blocks human UBC13 polyubiquitin chain formation; inhibition, % at 20 µM; P61088; TR-FRET; AID 485273; actives 0.47% (n = 330,000); in the data active = inhibition above about 45%, passing the limit was not always enough
Target sequence (P61088 whole entry, looked up): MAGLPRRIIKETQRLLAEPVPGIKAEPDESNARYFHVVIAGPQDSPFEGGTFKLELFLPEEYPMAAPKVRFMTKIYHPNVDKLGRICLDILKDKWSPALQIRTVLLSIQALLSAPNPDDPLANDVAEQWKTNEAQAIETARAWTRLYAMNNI
UCH37 inh: human UCH37 deubiquitinating enzyme inhibition; inhibition, % (test concentration not listed); purified proteasome/UCH37, Ub-AMC cleavage fluorescence; actives 0.33% (n = 330,000); Q9Y5K5; AID 588478;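 active = mean inhibition over replicate wells above about 20%, limit read from the data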
Target sequence (Q9Y5K5 whole entry, looked up): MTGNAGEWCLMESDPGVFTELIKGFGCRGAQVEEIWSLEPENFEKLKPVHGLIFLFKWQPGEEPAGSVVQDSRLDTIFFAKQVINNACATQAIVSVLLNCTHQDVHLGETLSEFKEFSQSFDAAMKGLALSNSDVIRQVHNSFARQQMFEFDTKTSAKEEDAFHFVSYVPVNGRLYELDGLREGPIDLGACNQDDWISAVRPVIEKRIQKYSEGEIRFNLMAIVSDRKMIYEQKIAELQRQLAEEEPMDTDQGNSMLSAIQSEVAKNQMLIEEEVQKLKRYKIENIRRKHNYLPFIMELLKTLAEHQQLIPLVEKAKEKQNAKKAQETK
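assay system = human UCH37 enzyme supplied as purified proteasome complex | amount = proteasome at 0.15 nM in the dispensed enzyme solution | schedule = 30 min compound-proteasome preincubation then 25 min substrate reaction, room temperature | measured by = fluorescence, ex 355 nm, em 460 nm | benchmarks = no-proteasome wells (full inhibition) and compound-free wells (no inhibition)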
MEKK3 PB1 HTS: modulators (inhibitors or enhancers) of MEK5 binding to human MEKK3 PB1 domain. bead-based flow cytometry, Alexa488-MEK5 binding to MEKK3; actives lie on both sides; 0 = blocked by unlabeled MEK5, 100 = vehicle. binding response (% of control), % at 10 µM. actives 1.4% (n = 290,000). AID 1529;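 active = binding response more than 3 SD above or below the average of its plate-row segment, actives on both sides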;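 note: Alexa488 bead fluorescence after subtracting the streptavidin-only scavenger bead signal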
MEKK2 mut-MEK5: signal of MEK5 binding to mutant human MEKK2 PB1 domain; bead flow cytometry, Alexa488-MEK5 binding to MEKK2 mutant; actives 0.35% (n = 290,000); percent response, % at 10 µM; in the data active = percent response above about 24%, passing the limit was not always enough
MEKK2wt confirm: raises or lowers MEK5 binding to wildtype human MEKK2, retest; bead flow cytometry, Alexa488-MEK5 binding to MEKK2 WT; actives lie on both sides; shares compounds with MEKK3 PB1 HTS; binding response (% of control), % at 10 µM; actives 2.4% (n = 5,900); in the data active = binding response below about 16% or above about 210%; inactive = in between
MEKK2mut confirm: signal of MEK5 binding to mutant human MEKK2, retest; actives 2% (n = 5,900); bead flow cytometry, Alexa488-MEK5 binding to MEKK2 mutant; percent response, % at 10 µM; shares compounds with MEKK3 PB1 HTS; in the data active = percent response mostly above about 71%, no sharp cut-off; inactive = mostly below about 38%;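 note: higher means compound restores mutant binding toward wildtype level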
MEKK3-MEK5 inh: confirmation of inhibitors of MEK5 binding to human MEKK3; shares compounds with MEKK3 PB1 HTS; bead flow cytometry, Alexa488-MEK5 binding to MEKK3; hits give low values; binding response (% of control), % at 10 µM; actives 1.8% (n = 5,900); AID 1894;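 active = binding response below 72% of control, or above a set upper limit, though filed actives all read lower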;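 note: lower values mean stronger disruption of MEK5 binding to MEKK3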
Numbers stand for hits; [ ] = dose if it differs, or a comment. Hits are enriched below; roughly 3% of the tested compounds scored in any of these assays.

Results for O=c1c2ccccc2c(C=Nc2ccc(Cl)cn2)c(O)n1-c1cc(Cl)ccc1N1CCOCC1 ?
MEKK2wt PB1 HTS: 2.0[inhibitor]; Apaf-1 inh: inactive; UBC13 inh: inactive; UCH37 inh: inactive; MEKK3 PB1 HTS: 2.0[inhibitor]; MEKK2 mut-MEK5: inactive; MEKK2wt confirm: inactive; MEKK2mut confirm: inactive; MEKK3-MEK5 inh: inactive

What do the screens show for `O=C(OCCNc1nc(-c2ccccc2)nc2ccccc12)c1ccncc1`?
MEKK2wt PB1 HTS: inactive; Apaf-1 inh: inactive; UBC13 inh: inactive; UCH37 inh: inactive; MEKK3 PB1 HTS: 146; MEKK2 mut-MEK5: inactive; MEKK2wt confirm: inactive; MEKK2mut confirm: inactive; MEKK3-MEK5 inh: inactive

Results for Cc1ccc(C)c(OCC(=O)Nc2ccc(S(=O)(=O)Nc3ccccn3)cc2)c1 ?
MEKK2wt PB1 HTS: inactive; Apaf-1 inh: inactive; UBC13 inh: inactive; UCH37 inh: inactive; MEKK3 PB1 HTS: 134; MEKK2 mut-MEK5: inactive; MEKK2wt confirm: inactive; MEKK2mut confirm: inactive; MEKK3-MEK5 inh: inactive

How did Cc1c(Cl)c([N+](=O)[O-])nn1CCCC(=O)N(Cc1ccccc1)Cc1ccccc1 do in these assays?
MEKK2wt PB1 HTS: inactive; Apaf-1 inh: inactive; UBC13 inh: inactive; UCH37 inh: inactive; MEKK3 PB1 HTS: 141; MEKK2 mut-MEK5: inactive; MEKK2wt confirm: inactive; MEKK2mut confirm: inactive; MEKK3-MEK5 inh: inactive

What do the screens show for `CCC1=Nc2cc(C(=O)NCCCOC)ccc2Sc2ccccc21`?
MEKK2wt PB1 HTS: inactive; Apaf-1 inh: inactive; UBC13 inh: inactive; UCH37 inh: inactive; MEKK3 PB1 HTS: 125; MEKK2 mut-MEK5: inactive; MEKK2wt confirm: inactive; MEKK2mut confirm: inactive; MEKK3-MEK5 inh: inactive

Results for O=C(COC(=O)c1cccs1)NCCN1C(=O)CSC1=O ?
MEKK2wt PB1 HTS: inactive; Apaf-1 inh: inactive; UBC13 inh: inactive; UCH37 inh: inactive; MEKK3 PB1 HTS: inactive; MEKK2 mut-MEK5: inactive

Results for COCC(C)n1c(C)cc(C(=O)COC(=O)CNC(=O)c2ccccc2)c1C (centres undefined) ?
MEKK2wt PB1 HTS: inactive; Apaf-1 inh: inactive; UBC13 inh: inactive; UCH37 inh: inactive; MEKK3 PB1 HTS: 131; MEKK2 mut-MEK5: inactive; MEKK2wt confirm: inactive; MEKK2mut confirm: inactive; MEKK3-MEK5 inh: inactive

What do the screens show for `Cc1nn(C)c(C(=O)Sc2cccc(Cl)c2)c1[N+](=O)[O-]`?
MEKK2wt PB1 HTS: inactive; Apaf-1 inh: inactive; UBC13 inh: inactive; UCH37 inh: inactive; MEKK3 PB1 HTS: 133; MEKK2 mut-MEK5: inactive; MEKK2wt confirm: inactive; MEKK2mut confirm: inactive; MEKK3-MEK5 inh: inactive

What do the screens show for `Cc1ccc(S(=O)(=O)N2CCC(C(=O)NCCCN3CCCCCC3)CC2)cc1`?
MEKK2wt PB1 HTS: 160.0; Apaf-1 inh: inactive; UBC13 inh: inactive; UCH37 inh: inactive; MEKK3 PB1 HTS: inactive; MEKK2 mut-MEK5: inactive; MEKK2wt confirm: inactive; MEKK2mut confirm: inactive; MEKK3-MEK5 inh: inactive

What do the screens show for `CN(CC(=O)Nc1cccc(F)c1)C(=O)C1CCN(C(=O)c2ccc(Cl)cc2)CC1`?
Apaf-1 inh: inactive; UBC13 inh: inactive

What do the screens show for `C[C@H](CO)N1C[C@H](C)[C@@H](CN(C)S(=O)(=O)c2cccs2)Oc2ccc(NC(=O)CCC(F)(F)F)cc2C1=O`?
Apaf-1 inh: inactive; UBC13 inh: inactive; UCH37 inh: inactive

Results for CCOC(=O)C1CCN(C(=O)COc2ccc(Cl)cc2)CC1 ?
MEKK2wt PB1 HTS: inactive; Apaf-1 inh: inactive; UBC13 inh: inactive; UCH37 inh: inactive; MEKK3 PB1 HTS: inactive; MEKK2 mut-MEK5: inactive
